Source: PubChem
The list is not random: actives were taken first. Their share in the collection is about 4%.
MDM2 E3 inh: blocks human Mdm2 ubiquitin ligase activity. Q00987. cell-based MDM2 ubiquitination luciferase reporter, 2 h; 0 = plate control, 100 = twice control, blank-subtracted. signal enhancement, % at 5 µM. 0.11% of 210,000 active;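 active = signal enhancement of 30% or more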;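 also: luminescence tracks abundance of the self-degrading MDM2-luciferase fusion protein; higher signal means inhibition of MDM2 E3 ligase activity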
Target sequence (Q00987 whole entry, looked up, the tested form may be a part): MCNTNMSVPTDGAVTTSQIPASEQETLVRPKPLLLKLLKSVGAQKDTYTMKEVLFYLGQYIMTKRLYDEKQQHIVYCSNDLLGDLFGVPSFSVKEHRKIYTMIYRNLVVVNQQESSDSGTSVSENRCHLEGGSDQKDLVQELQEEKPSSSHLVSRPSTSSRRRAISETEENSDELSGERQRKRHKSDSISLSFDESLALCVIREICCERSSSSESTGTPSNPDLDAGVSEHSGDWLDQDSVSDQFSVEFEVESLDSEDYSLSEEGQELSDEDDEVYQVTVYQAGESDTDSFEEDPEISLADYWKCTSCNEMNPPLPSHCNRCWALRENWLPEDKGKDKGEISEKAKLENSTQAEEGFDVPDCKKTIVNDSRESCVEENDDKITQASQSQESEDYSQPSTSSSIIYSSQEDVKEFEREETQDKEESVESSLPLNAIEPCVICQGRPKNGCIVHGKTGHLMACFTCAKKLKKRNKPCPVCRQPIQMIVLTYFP
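Test system: stable mammalian line carrying autodegrading MDM2–luciferase fusion reporter; quantity: 2000 cells in each well; times: 4 h cell settling then 2 h compound exposure, 37 °C; detection: luminescence with SteadyLite reagent, 15 min at room temperature; evaluation: percent signal gain over controls, blank-subtracted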
S1P3 antagonist: S1P3 (human) receptor antagonism; inhibition, % at 4.98 µM; CHO S1P3 NFAT-BLA reporter, FRET fluorescence, antagonist mode; 0.27% of 170,000 active; Q99500;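 active = inhibition above the plate cutoff, the mean inhibition of test wells on that plate plus 3 SD, cut at about 28% in these data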;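 also: cells challenged with S1P at its EC80 of 0.8 µM; blue over green emission ratio from cleaved BLA substrate after 4 h stimulation; 0% = S1P-stimulated wells and 100% = unstimulated DMSO-only wells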
CHOP inhibitor: blocks CHOP induction under ER stress. CHO-K1 CHOP-promoter luciferase, tunicamycin-induced, 15-18 h. inhibition, % at 10 µM. 3.8% of 220,000 active;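 active = compounds that reduced the stress-induced luciferase reporter signal by more than about 70% of percent inhibition, limit read from the data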;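 also: 0% = tunicamycin plus vehicle and 100% = wells without tunicamycin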
Hsp70 activator: Hsp70 transcriptional activation, primary screen | 0.04% of 200,000 active | activation, % at 10 µM | AID 1203 | HeLa Hsp70 promoter luciferase reporter, luminescence; scaled: vehicle 0, proteasome-inhibitor control 100%;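 active = activation above the mean across all tested compounds plus 3 SD, cutoff set per campaign, cut at about 5.5% in these data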;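 also: 100% = MG132 at 30 µM as the positive control and 0% = DMSO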
* hit, by the source's call; . = not tested or not shown.

SMILES	MDM2 E3 inh	S1P3 antagonist	CHOP inhibitor	Hsp70 activator
CCc1ccc(CN(C)CC(=O)Nc2ccc3c(c2)CCC3)cc1	1	-5	92*	0
Cc1ccc(C(=O)NCCc2ccc(S(N)(=O)=O)cc2)cc1[N+](=O)[O-]	-25	2	-12	0
CC(C)(C)c1ccc(S(=O)(=O)Nc2ccc(Cc3ccncc3)cc2)cc1	-6	-3	79*	0
COc1ccc(CCNc2cc(N3CCN(C(=O)c4ccccc4F)CC3)ccc2[N+](=O)[O-])cc1OC	-7	.	-14	0
CCc1ccc(-c2nc(CN3CCC(C(=O)NCc4ccc(F)cc4)CC3)c(C)o2)cc1	-29	26	63	0
CC1CC(C)CN(c2ccc(-n3cnnn3)cc2[N+](=O)[O-])C1 (stereo unspecified)	-12	.	74*	-1
O=C(Nc1ccccc1C(=O)NCc1ccco1)c1ccccc1	-3	14	30	0
Cc1cccc(C)c1NC(=O)Cn1nnnc1N	-17	12	-15	0
Cc1nn(C)cc1-c1csc(N)n1	-11	-18	-18	0
O=C(Nc1cccc(-c2nc3ncccc3o2)c1)c1sc2cc(Cl)ccc2c1Cl	-14	.	4	0
COc1cnc(-c2ccccn2)nc1Oc1ccc(Cl)c2ccccc12	1	.	81*	0
Cc1ccc(C(=O)/C=C/Nc2cccc(O)c2)cc1	-7	.	60	0
N#CC1=C(N)OC2=C(CCc3ccccc32)C1c1ccccc1 (stereo unspecified)	6	-14	100*	0
CC1=C(C)C(=O)N(c2ccccn2)C1=O	-15	-29	13	0
Cc1ccc2c(c1)SC1=NC(c3ccccc3)(C(F)(F)F)NC(=O)N12 (stereo unspecified)	-26	.	70*	-1
COc1ccc(-c2c3c(nc4sc(C(=O)Nc5cc(C)on5)c(N)c24)CCC3)cc1	-15	52	-13	0
O=C(/C=C/Nc1ccccc1Br)c1ccccn1	-96	.	88*	-1
CC(C)(C)NC(=O)Cn1cc(C#N)c2cc(Br)ccc21	-1	0	79*	0
CCOC(=O)c1cc2occc2n1CC(=O)Nc1ccc(OC)cc1OC	-2	-13	84*	0
Cc1ccc(S(=O)(=O)CC(=O)Nc2nc(-c3ccccc3)cs2)cc1	-8	.	90*	0
CC(N)=Nc1ccc([N+](=O)[O-])cc1	3	0	-17	0
Cc1ccc(S(=O)(=O)NNC2CC(=O)N(c3ccc(Br)cc3)C2=O)cc1 (stereo unspecified)	-12	-14	73*	0
CC1(C)COC(c2cccn2Cc2ccc(F)cc2Cl)=N1	-13	.	85*	0
Cc1ccc(S(=O)(=O)N2CCOCC2)cc1N/N=C(\C#N)c1nc2ccccc2[nH]1	-15	6	0	-1
COc1cc(CN2CCCC(CCC(=O)NCc3ccc(C)o3)C2)cc2c1OCO2 (stereo unspecified)	-19	-5	86*	0
SMILES	MDM2 E3 inh	S1P3 antagonist	CHOP inhibitor	Hsp70 activator
CCn1c(SCC(=O)c2ccc3c(c2)Cc2ccccc2-3)nnc1-c1ccc(N)cc1	-3	.	85*	0
CCn1c(Cn2nnc(-c3ccccc3)n2)nnc1SCc1ccc(Cl)c(Cl)c1	1	11	81*	0
CC(C)(C)NC(=S)Nc1ccc(Nc2ccccc2)cc1	-7	.	73*	0
COC(=O)c1sc2nc(C)cc(C)c2c1N	-2	1	7	0
Cc1cc(C(=O)O)cc(Br)c1N	6	-6	9	0
O=C(CSc1cccc[n+]1[O-])N1CCc2ccccc21	-4	-3	2	.
N#Cc1c(-c2ccc(Cl)cc2)ccn2nc(CCC(=O)O)nc12	-2	.	-5	0
CCc1cccc(NC(=O)CS(=O)Cc2nc(-c3ccc(C)cc3)oc2C)c1 (stereo unspecified)	-15	19	93*	0
Oc1c(Cl)cc(Cl)cc1C=Nc1ccc2c(c1)OCCO2	-21	.	87*	0
C(=N\Nc1nc(-c2ccccc2)cs1)/c1cccnc1	7	.	42	0
COc1ccc(C2Nc3cc(OC)ccc3-n3cccc32)cc1 (stereo unspecified)	-4	0	17	.
CCOc1ccccc1C1C(C#N)=C(SCC(=O)OC)NC(=O)C1C(=O)OC (stereo unspecified)	-19	0	80*	0
C=CCn1c(C)cc(C(=O)COC(=O)CNC(=O)c2ccccc2)c1C	-89	-1	87*	0
O=C(NNC(=O)c1ccc(Oc2ccc(C3SCCS3)cc2)o1)c1ccc(Cl)cc1	4	10	40	.
S=C(NCCC1=CCCCC1)Nc1ccc(Cl)cc1	6	-3	81*	0
CCCCCCC(=O)N/N=C/c1ccc(Br)cc1	1	-4	93*	0
CN/C=C1\C(=O)C(C)(C)Oc2ccc3ccc(=O)oc3c21	3	-3	10	0
CC(C)(C)n1ncc2c(=O)n(CC(=O)N3CCCCC3)cnc21	-24	6	-9	0
COc1ccc(CCNCC(O)COc2cccc(Br)c2)cc1 (stereo unspecified)	-1	-4	0	0
O=C(CSc1nc2ccccc2c(=O)n1Cc1ccccc1)NCc1ccco1	-15	.	18	0
CN(C(=O)Nc1ccccc1)n1cnc2ccccc2c1=O	-7	-1	8	.
O=C(Nc1ccccn1)c1csc2c1CCCC2	-5	-12	-28	0
O=C(/C(Cl)=C/Nc1ccc(Br)cn1)C(F)(F)F	-1	-17	87*	0
N#CC(C#N)=C1C=CC=CN1/C(=C\c1ccco1)C(=O)c1ccc(Cl)cc1	-30	-5	111*	0
CCCCCCn1c(CN2CCC(C)CC2)nc2c1c(=O)n(C)c(=O)n2C	.	3	76*	1
SMILES	MDM2 E3 inh	S1P3 antagonist	CHOP inhibitor	Hsp70 activator
CCOC(=O)c1cc(-c2csc(Nc3c(C)cc(C)cc3C)n2)on1	-8	-3	24	.
CCCc1cc(=O)[nH]c(Nc2cc(OC)ccc2OC)n1	-8	-9	74*	0
O=C(Cn1cc2c(n1)CCCC2)NC1CCN(Cc2ccccc2)CC1	-10	-27	82*	0
COc1ccc(OC)c(/C=C/C(=O)N2C(=O)c3cccc(N)c3C2=O)c1	-3	7	90*	0
CCOc1ccc(-n2nc3ccc(NC(=O)c4ccc5c(c4)OCCO5)cc3n2)cc1	6	.	76*	0
CC(C)COc1cccc(C(=O)Nc2ccc(S(=O)(=O)N3CCOCC3)cc2)c1	2	1	80*	0
